ChEMBL document CHEMBL4130563, “Structure-Based Design and Synthesis of New Estrane-Pyridine Derivatives as Cytochrome P450 (CYP) 1B1 Inhibitors” (ACS Med Chem Lett, 2017)

Assays:
[1] = target: T1, CYP1B1 (Homo sapiens, UniProt Q16678); assay: Inhibition of recombinant human CYP1B1 expressed in supersomes coexpressing P450 reductase at 0.3 uM using 7-ethyl-O-resorufin as substrate after 45 mins in presence of NADPH by fluorescence assay relative to control; conditions: probe 7-ethyl-O-resorufin
T1 sequence (Q16678 whole entry): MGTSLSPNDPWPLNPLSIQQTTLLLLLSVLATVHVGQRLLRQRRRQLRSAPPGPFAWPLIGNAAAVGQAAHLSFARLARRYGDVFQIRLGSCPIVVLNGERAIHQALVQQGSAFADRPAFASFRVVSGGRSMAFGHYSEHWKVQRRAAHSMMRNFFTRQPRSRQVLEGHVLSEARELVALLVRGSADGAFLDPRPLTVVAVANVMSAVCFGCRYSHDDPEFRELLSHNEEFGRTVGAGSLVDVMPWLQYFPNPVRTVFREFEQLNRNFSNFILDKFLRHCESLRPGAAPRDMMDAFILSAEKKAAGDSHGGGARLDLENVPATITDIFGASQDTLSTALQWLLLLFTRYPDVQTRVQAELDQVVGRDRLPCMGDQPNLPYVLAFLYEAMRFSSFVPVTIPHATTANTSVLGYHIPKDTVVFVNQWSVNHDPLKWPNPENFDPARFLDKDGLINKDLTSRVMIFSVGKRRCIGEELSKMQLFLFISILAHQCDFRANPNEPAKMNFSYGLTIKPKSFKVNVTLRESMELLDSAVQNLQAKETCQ

[2] = system: Rattus norvegicus; assay: AUC (0 to 24 hrs) in rat plasma assessed as 2-(3-pyridinyl)-3-hydroxy-estra-1,3,5(10)-trien-17-one level at 2 mg/kg, sc administered as single dose measured at 2 hrs post dose by LC-MS analysis; assay type: ADME, organism-based; parameters: dose 2 mg/kg, time < 24 hr, route subcutaneous; conditions: in vivo
How it was run: (§1)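 Rats given one subcutaneous injection of the 17β-alcohol parent at 2.0 mg/kg (0.66 mg in PG:DMSO 92:8). Plasma levels of the parent and of its 17-keto metabolite were followed over time. AUC (ng.h/mL) was calculated for each species and for the two combined.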

[3] = target: T2, Cytochrome P450 1B1 (Homo sapiens, UniProt Q16678); assay: Inhibition of recombinant human CYP1B1 expressed in supersomes coexpressing P450 reductase using 7-ethyl-O-resorufin as substrate after 45 mins in presence of NADPH by fluorescence assay
T2 sequence (Q16678 whole entry): T1 sequence (Q16678 whole entry)

[4] = target: T1, CYP1B1; assay: Potency index, ratio of alpha-naphthoflavone IC50 to compound IC50 for inhibition of recombinant human CYP1B1 expressed in supersomes coexpressing P450 reductase; conditions: read-out: Ratio IC50
How it was run: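 EROD assay on recombinant human CYP1B1 with NADPH as cofactor. Resorufin ethyl ether is the substrate, and conversion to resorufin is read by fluorescence.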

[5] = Drug uptake in rat plasma at 2 mg/kg, sc administered as single dose measured at 2 hrs post dose by LC-MS analysis; assay type: ADME, organism-based; how it was run: as §1
[6] = Drug metabolism in rat plasma assessed as 2-(3-pyridinyl)-3-hydroxy-estra-1,3,5(10)-trien-17-one formation at 2 mg/kg, sc administered as single dose measured at 2 hrs post dose by LC-MS analysis; assay type: ADME, organism-based; conditions: in vivo; how it was run: as §1
[7] = AUC (0 to 24 hrs) in rat plasma at 2 mg/kg, sc administered as single dose measured at 2 hrs post dose by LC-MS analysis; assay type: ADME, organism-based; parameters: time < 24 hr, dose 2 mg/kg, route subcutaneous; how it was run: as §1

Row | SMILES | inhibition at 0.75 h, 0.3 µM [1] [%] | also measured
1 | C[C@]12CC[C@@H]3c4ccc(S)cc4CC[C@H]3[C@@H]1CCC2=O | 13.3 | –
2 | C[C@]12CC[C@@H]3c4ccc(-c5cccnc5)cc4CC[C@H]3[C@@H]1CCC2=O | 28.2 | –
3 | C[C@]12CC[C@@H]3c4cc(-c5cccnc5)c(O)cc4CC[C@H]3[C@@H]1CCC2=O | 37.8 | IC50 [3]: 63 nM
4 | C[C@]12CC[C@@H]3c4ccc(-c5ccncc5)cc4CC[C@H]3[C@@H]1CCC2=O | 6.1 | –
5 | C[C@]12CC[C@@H]3c4cc(-c5ccncc5)c(O)cc4CC[C@H]3[C@@H]1CC[C@@H]2O | 87.4 | IC50 [3]: 32 nM; selectivity ratio [4]: 2.5
6 | C[C@]12CC[C@@H]3c4cc(-c5ccncc5)c(O)cc4CC[C@H]3[C@@H]1CCC2=O | 21.3 | IC50 [3]: 120 nM
7 | O=c1cc(-c2ccccc2)oc2c1ccc1ccccc12 [ALPHA-NAPHTHOFLAVONE] | 94 | –
8 | C[C@]12CC[C@@H]3c4ccc(O)cc4CC[C@H]3[C@@H]1CC[C@@H]2O [ESTRADIOL] | 12.4 | –

Continued, in another order:

Row | inhibition at 0.75 h, 0.3 µM [1] [%] | SMILES | also measured
9 | 19.6 | C[C@]12CC[C@@H]3c4ccc(-c5cccnc5)cc4CC[C@H]3[C@@H]1CC[C@@H]2O | –
10 | 20.9 | C[C@]12CC[C@@H]3c4ccc(O)c(-c5ccncc5)c4CC[C@H]3[C@@H]1CC[C@@H]2O | –
11 | 85.4 | C[C@]12CC[C@@H]3c4cc(-c5cccnc5)c(O)cc4CC[C@H]3[C@@H]1CC[C@@H]2O | AUC [2]: 33.2 ng·h/mL; IC50 [3]: 11 nM; selectivity ratio [4]: 7.5; concentration at 2 h [5]: 4 ng/mL; Drug metabolism [6]: 7 ng/mL; AUC(0-t) at 24 h [7]: 12.8 ng·h/mL
12 | 14 | C[C@]12CC[C@@H]3c4ccc(O)c(-c5cccnc5)c4CC[C@H]3[C@@H]1CCC2=O | –
13 | 16.9 | C[C@]12CC[C@@H]3c4ccc(O)c(-c5ccncc5)c4CC[C@H]3[C@@H]1CCC2=O | –
14 | 28.9 | C[C@]12CC[C@@H]3c4ccc(O)c(-c5cccnc5)c4CC[C@H]3[C@@H]1CC[C@@H]2O | –
15 | 19.5 | C[C@]12CC[C@@H]3c4ccc(-c5ccncc5)cc4CC[C@H]3[C@@H]1CC[C@@H]2O | –
